Measurements reported in ChEMBL document CHEMBL1138351, “Small, potent, and selective diaryl phosphonate inhibitors for urokinase-type plasminogen activator with in vivo antimetastatic properties” (J Med Chem, 2007).

Experiments:
[1] = Chemical stability assessed as half life of hydrolysis at pH 4; assay type: physicochemical; details: buffer
[2] = Chemical stability assessed as half life of hydrolysis at pH 7.4; assay type: physicochemical; details: buffer
[3] = system: Rattus norvegicus; assay: Toxicity in Brown Norwegian rat bearing BN472 tumor assessed as increase in uterus weight at 1 mg/kg, ip administered once daily after 4 days of tumor transplantation for 17 to 18 days relative to control; assay type: organism-based; set-up: dose 1 mg/kg, route intraperitoneal; details: in vivo
Method in brief: (§1)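 Orthotopic BN472 breast tumour model in rats. Daily i.p. dosing at 0.1 or 1 mg/kg started on day 4 and ran 17–18 days, with vehicle-only i.p. controls. Side effects were assessed from body weight and the weights of several organs, compared with controls.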

[4] = biological target: Prothrombin (Rattus norvegicus, UniProt P18292); assay: Inhibition of rat thrombin
[5] = system: Rattus norvegicus; assay: (§2) Toxicity in Brown Norwegian rat bearing BN472 tumor assessed as decrease in adrenal weight at 0.1 mg/kg, ip administered once daily after 4 days of tumor transplantation for 17 to 18 days relative to control; assay type: organism-based; set-up: dose 0.1 mg/kg, route intraperitoneal; scale not given: the % may be the effect or the level left; details: in vivo; method in brief: as §1
[6] = Antimetastatic activity against Brown Norwegian rat bearing BN472 tumor assessed as decrease in number of lung foci at 0.1 mg/kg, ip administered once daily after 4 days of tumor transplantation for 17 to 18 days relative to control; assay type: functional; set-up: scale not given: the % may be the effect or the level left; details: route intraperitoneal
Method in brief: (§3)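 BN472 breast tumours implanted orthotopically in rats and left to grow three days. From day 4, compounds were given i.p. daily for 17–18 days at 0.1 or 1 mg/kg. Controls received vehicle i.p. only. Lung foci were counted and axillary lymph nodes weighed at the end of treatment. Groups were compared with control at an unadjusted significance level of P 0.05.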

[7] = Apparent solubility in phosphate buffered saline at pH 7.4 after 2 hrs; assay type: ADME
Method in brief: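 Compounds were serially diluted from 10 mM DMSO stock into PBS pH 7.4 (2% DMSO final), giving 1–200 µM final at eight concentrations, in duplicate. Incubation was 2 h at 37 °C. Solubility was taken as the onset of increased absorbance at 620 nm.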

[8] = system: Rattus norvegicus; assay: Toxicity in Brown Norwegian rat bearing BN472 tumor assessed as increase in lung weight at 1 mg/kg, ip administered once daily after 4 days of tumor transplantation for 17 to 18 days relative to control; assay type: organism-based; set-up: dose 1 mg/kg, route intraperitoneal; details: in vivo; method in brief: as §1
[9] = Antimetastatic activity against Brown Norwegian rat bearing BN472 tumor assessed as reduction of interpectoral lymph node weight at 0.1 mg/kg, ip administered once daily after 4 days of tumor transplantation for 17 to 18 days relative to control; assay type: functional; set-up: scale not given: the % may be the effect or the level left; details: route intraperitoneal
[10] = biological target: Prothrombin (Homo sapiens, UniProt P00734); assay: Inhibition of human thrombin
Method in brief: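 Human plasma thrombin was assayed at 37 °C in Tris pH 8.3. […] Initial rate was read at 405 nm, in duplicate. IC50 was obtained from a four-parameter logistic fit.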

[11] = system: Rattus norvegicus; assay: as §2; assay type: organism-based; set-up: dose 0.1 mg/kg, route intraperitoneal; scale not given: the % may be the effect or the level left; details: in vivo; method in brief: as §1; remark: listed apart in the source
[12] = biological target: Coagulation factor X (Homo sapiens, UniProt P00742); assay: Inhibition of factor 10a
Coagulation factor X, sequence (P00742 41-179 limits assumed): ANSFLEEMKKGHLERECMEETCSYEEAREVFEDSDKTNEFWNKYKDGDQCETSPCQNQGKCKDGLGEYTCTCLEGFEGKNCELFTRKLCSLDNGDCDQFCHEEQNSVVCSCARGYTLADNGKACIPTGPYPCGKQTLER
Coagulation factor X, sequence (P00742 235-488 limits assumed): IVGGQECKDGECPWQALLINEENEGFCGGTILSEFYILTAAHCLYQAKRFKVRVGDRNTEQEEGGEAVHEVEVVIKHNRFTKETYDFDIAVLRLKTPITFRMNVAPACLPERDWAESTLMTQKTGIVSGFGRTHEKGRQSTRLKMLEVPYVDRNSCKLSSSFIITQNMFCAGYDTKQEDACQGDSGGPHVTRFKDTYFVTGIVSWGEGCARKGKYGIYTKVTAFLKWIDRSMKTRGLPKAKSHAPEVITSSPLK
Method in brief: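 Human factor Xa (FX activated with Russell's viper venom) at about 5 mU was preincubated with inhibitor (0–250 µM final) for 15 min at 37 °C. […] IC50 came from a four-parameter logistic fit.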

[13] = system: Rattus norvegicus; assay: Toxicity in Brown Norwegian rat bearing BN472 tumor assessed as decrease in liver weight at 0.1 mg/kg, ip administered once daily after 4 days of tumor transplantation for 17 to 18 days relative to control; assay type: organism-based; set-up: dose 0.1 mg/kg, route intraperitoneal; scale not given: the % may be the effect or the level left; details: in vivo; method in brief: as §1
[14] = system: Rattus norvegicus; assay: Toxicity in Brown Norwegian rat bearing BN472 tumor assessed as increase in spleen weight at 0.1 mg/kg, ip administered once daily after 4 days of tumor transplantation for 17 to 18 days relative to control; assay type: organism-based; set-up: dose 0.1 mg/kg, route intraperitoneal; details: in vivo; method in brief: as §1
[15] = Chemical stability assessed as half life of hydrolysis at pH 1; assay type: physicochemical; details: buffer
[16] = Antimetastatic activity against Brown Norwegian rat bearing BN472 tumor assessed as reduction of axillary lymph node weight at 1 mg/kg, ip administered once daily after 4 days of tumor transplantation for 17 to 18 days relative to control; assay type: functional; set-up: scale not given: the % may be the effect or the level left; details: route intraperitoneal; method in brief: as §3
[17] = biological target: Prothrombin (Mus musculus, UniProt P19221); assay: Inhibition of mouse thrombin
[18] = system: Rattus norvegicus; assay: Toxicity in Brown Norwegian rat bearing BN472 tumor assessed as effect on body weight at 1 mg/kg, ip administered once daily after 4 days of tumor transplantation for 17 to 18 days relative to control; assay type: organism-based; set-up: dose 1 mg/kg, route intraperitoneal; details: in vivo; method in brief: as §1
[19] = Antimetastatic activity against Brown Norwegian rat bearing BN472 tumor assessed as reduction of axillary lymph node weight at 0.1 mg/kg, ip administered once daily after 4 days of tumor transplantation for 17 to 18 days relative to control; assay type: functional; set-up: scale not given: the % may be the effect or the level left; details: route intraperitoneal; method in brief: as §3
[20] = Antimetastatic activity against Brown Norwegian rat bearing BN472 tumor assessed as reduction of interpectoral lymph node weight at 1 mg/kg, ip administered once daily after 4 days of tumor transplantation for 17 to 18 days relative to control; assay type: functional; set-up: scale not given: the % may be the effect or the level left; details: route intraperitoneal
[21] = Antimetastatic activity against Brown Norwegian rat bearing BN472 tumor assessed as decrease in number of lung foci at 1 mg/kg, ip administered once daily after 4 days of tumor transplantation for 17 to 18 days relative to control; assay type: functional; set-up: scale not given: the % may be the effect or the level left; details: route intraperitoneal; method in brief: as §3
[22] = system: Rattus norvegicus; assay: Toxicity in Brown Norwegian rat bearing BN472 tumor assessed as increase in kidney weight at 1 mg/kg, ip administered once daily after 4 days of tumor transplantation for 17 to 18 days relative to control; assay type: organism-based; set-up: dose 1 mg/kg, route intraperitoneal; details: in vivo; method in brief: as §1
[23] = system: Rattus norvegicus; assay: Toxicity in Brown Norwegian rat bearing BN472 tumor assessed as increase in uterus weight at 0.1 mg/kg, ip administered once daily after 4 days of tumor transplantation for 17 to 18 days relative to control; assay type: organism-based; set-up: dose 0.1 mg/kg, route intraperitoneal; details: in vivo; method in brief: as §1
[24] = system: Rattus norvegicus; assay: Toxicity in Brown Norwegian rat bearing BN472 tumor assessed as decrease in liver weight at 1 mg/kg, ip administered once daily after 4 days of tumor transplantation for 17 to 18 days relative to control; assay type: organism-based; set-up: dose 1 mg/kg, route intraperitoneal; scale not given: the % may be the effect or the level left; details: in vivo; method in brief: as §1
[25] = Antitumor activity against Brown Norwegian rat bearing BN472 tumor assessed as reduction of tumor size at 1 mg/kg, ip administered once daily after 4 days of tumor transplantation for 17 to 18 days relative to control; assay type: functional; set-up: scale not given: the % may be the effect or the level left; details: route intraperitoneal
Method in brief: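 Rats bearing orthotopic BN472 breast tumours (grown three days) were dosed i.p. daily from day 4 for 17–18 days at 0.1 or 1 mg/kg. Vehicle-only i.p. controls were included. Tumour size and tumour weight were measured at the end of the treatment period and compared with controls.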

[26] = biological target: Urokinase-type plasminogen activator (Rattus norvegicus, UniProt P29598); assay: Inhibition of rat uPA
Urokinase-type plasminogen activator (Rattus norvegicus, UniProt P29598), sequence (P29598 20-177 limits assumed): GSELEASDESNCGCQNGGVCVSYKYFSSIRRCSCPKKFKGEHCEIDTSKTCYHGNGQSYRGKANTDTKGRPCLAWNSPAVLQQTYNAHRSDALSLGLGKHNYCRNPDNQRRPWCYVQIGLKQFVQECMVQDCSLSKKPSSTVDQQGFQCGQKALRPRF
Urokinase-type plasminogen activator (Rattus norvegicus, UniProt P29598), sequence (P29598 179-432 limits assumed): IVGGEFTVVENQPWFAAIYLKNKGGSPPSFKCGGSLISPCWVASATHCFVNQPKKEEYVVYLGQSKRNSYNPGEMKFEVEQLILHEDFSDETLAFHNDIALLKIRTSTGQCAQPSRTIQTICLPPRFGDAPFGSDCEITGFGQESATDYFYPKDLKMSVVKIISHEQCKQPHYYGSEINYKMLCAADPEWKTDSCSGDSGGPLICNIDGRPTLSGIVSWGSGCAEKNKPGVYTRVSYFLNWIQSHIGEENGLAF

[27] = biological target: Plasminogen (Rattus norvegicus, UniProt Q01177); assay: Inhibition of rat plasmin
Plasminogen, sequence (Q01177 97-581 limits assumed): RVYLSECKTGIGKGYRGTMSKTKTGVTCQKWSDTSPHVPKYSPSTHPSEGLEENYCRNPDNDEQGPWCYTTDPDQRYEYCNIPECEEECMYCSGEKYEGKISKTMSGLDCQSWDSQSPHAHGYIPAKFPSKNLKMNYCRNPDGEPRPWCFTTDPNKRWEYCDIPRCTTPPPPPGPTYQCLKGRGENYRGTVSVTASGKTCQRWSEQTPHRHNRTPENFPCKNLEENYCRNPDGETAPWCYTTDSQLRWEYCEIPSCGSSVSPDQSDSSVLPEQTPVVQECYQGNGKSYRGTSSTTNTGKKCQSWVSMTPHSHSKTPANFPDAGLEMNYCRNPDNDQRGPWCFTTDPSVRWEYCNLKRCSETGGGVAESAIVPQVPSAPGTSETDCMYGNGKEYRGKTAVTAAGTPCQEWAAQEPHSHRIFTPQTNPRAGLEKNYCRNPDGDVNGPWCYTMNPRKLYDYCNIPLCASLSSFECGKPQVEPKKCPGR
Plasminogen, sequence (Q01177 582-812 limits assumed): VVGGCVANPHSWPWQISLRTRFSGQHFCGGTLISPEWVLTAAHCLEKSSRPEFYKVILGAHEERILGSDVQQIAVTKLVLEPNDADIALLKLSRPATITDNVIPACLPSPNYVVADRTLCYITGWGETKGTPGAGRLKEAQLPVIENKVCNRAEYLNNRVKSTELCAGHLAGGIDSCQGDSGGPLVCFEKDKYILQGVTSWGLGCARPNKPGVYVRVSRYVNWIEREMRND

[28] = biological target: Urokinase-type plasminogen activator (Homo sapiens, UniProt P00749)
[29] = Stability in human plasma after 3 hrs; assay type: ADME, cell-free; details: read-out: Stability
Method in brief: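 Compound was added from 10 mM DMSO stock to human plasma at 200 µM final and shaken at 37 °C for up to 24 h. Aliquots were quenched in methanol and centrifuged. The supernatant was diluted with internal standard and analysed by LC/MS/MS in triplicate. Result is given as % parent compound remaining.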

[30] = system: Rattus norvegicus; assay: Toxicity in Brown Norwegian rat bearing BN472 tumor assessed as increase in kidney weight at 0.1 mg/kg, ip administered once daily after 4 days of tumor transplantation for 17 to 18 days relative to control; assay type: organism-based; set-up: dose 0.1 mg/kg, route intraperitoneal; details: in vivo; method in brief: as §1
[31] = biological target: Urokinase-type plasminogen activator (Mus musculus, UniProt P06869); assay: Inhibition of mouse uPA
Urokinase-type plasminogen activator (Mus musculus, UniProt P06869), sequence (P06869 21-178 limits assumed): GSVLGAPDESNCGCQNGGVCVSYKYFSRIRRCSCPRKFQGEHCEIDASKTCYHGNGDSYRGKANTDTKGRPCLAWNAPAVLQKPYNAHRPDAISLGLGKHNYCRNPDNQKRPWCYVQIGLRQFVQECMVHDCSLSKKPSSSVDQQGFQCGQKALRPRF
Urokinase-type plasminogen activator (Mus musculus, UniProt P06869), sequence (P06869 180-433 limits assumed): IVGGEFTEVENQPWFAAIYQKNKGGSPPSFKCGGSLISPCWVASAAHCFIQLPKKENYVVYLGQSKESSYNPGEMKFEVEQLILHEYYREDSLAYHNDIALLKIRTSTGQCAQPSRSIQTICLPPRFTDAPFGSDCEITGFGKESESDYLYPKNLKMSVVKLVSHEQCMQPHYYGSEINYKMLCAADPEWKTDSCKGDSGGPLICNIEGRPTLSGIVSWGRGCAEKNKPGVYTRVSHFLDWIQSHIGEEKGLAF

## COC(=O)NC(Cc1ccc(NC(=N)N)cc1)P(=O)(Oc1ccc(NC(C)=O)cc1)Oc1ccc(NC(C)=O)cc1 (stereo unspecified)
[1]
  half-life: > 336 h
[2]
  half-life: 64 h
[3]
  Activity: 33%
[4]
  IC50: 45000 nM
[5]
  Activity: 5%
[6]
  Activity: 42%
[7]
  solubility at 2 h: > 200 µM
[8]
  Activity: 7%
[9]
  Activity: 3%
[10]
  IC50: 1130 nM
[11]
  Activity: 2%
[12]
  IC50: 30000 nM
[13]
  Activity: 2%
[14]
  Activity: 3%
[15]
  half-life: 35 h
[16]
  Activity: 73%
[17]
  IC50: 4500 nM
[18]
  Activity: 170.5 g
[19]
  Activity: 49%
[20]
  Activity: 6%
[21]
  Activity: 70%
[22]
  Activity: 3%
[23]
  Activity: 16%
[24]
  Activity: 8%
[25]
  Activity: 18%
[26]
  IC50: 24.5 nM
[27]
  IC50: 2200 nM
[28]
  Kapp: 1e+06 M⁻¹ s⁻¹
[29]
  remaining at 3 h: 81%
[30]
  Activity: 7%
[31]
  IC50: 8 nM
